The test deals with Mycobacterium tuberculosis. The test can be described thus: Antimycobacterial activity against drug-susceptible Mycobacterium tuberculosis H37Rv measured 24 hrs post dose by microplate alamar blue assay. It counts as functional. In a few lines: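 Two-fold serial drug dilutions in 7H9 medium in 48-well plates, with H37Rv suspension added to give 4 × 10^-4 mg/mL bacteria per well. Plates were incubated at 37 °C, and alamar blue was added at an optimal time. The read was visual at 24 h after reagent addition. MIC was taken as the lowest concentration preventing the colour change.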

Each structure is given as a SMILES string. Values after ≈ are worked out from the molar mass of the structure shown. Active and inactive are the calls of the source.

The term MIC denotes the smallest concentration in the dilution series that meets the test's criterion for growth inhibition. Consider `CCCCCCCCc1c2[n+](cc3c(OC)c(OC)ccc13)CCc1cc3c(cc1-2)OCCO3.[Cl-]`, for which it took 2 µg/mL to inhibit growth (MIC). The molecule `CCCCCCCCc1c2[n+](cc3c(OCc4ccccc4)c(OC)ccc13)CCc1cc3c(cc1-2)OCO3.[Cl-]` gave an MIC of 4 µg/mL. For `CCCCCCCCc1c2[n+](cc3c(OCCC)c(OC)ccc13)CCc1cc(OCCC)c(O)cc1-2.[Cl-]`, the minimal inhibitory concentration (MIC) worked out at 4 µg/mL.

Regarding `CCCCCCCCc1c2[n+](cc3c(OC)c(OC)ccc13)CCc1cc(OCCCC)c(O)cc1-2.[Cl-]`, the MIC stood at 8 µg/mL. With `CCCCCCCCc1c2[n+](cc3c(OS(=O)(=O)c4ccc(C(F)(F)F)cc4)c(OC)ccc13)CCc1cc3c(cc1-2)OCO3.[Cl-]`, the MIC turned out to be 16 µg/mL. Turning to `CCCc1c2[n+](cc3c(OC)c(OC)ccc13)CCc1cc3c(cc1-2)OCO3`, the MIC result is “inactive”. `CCc1c2[n+](cc3c(OC)c(OC)ccc13)CCc1cc3c(cc1-2)OCO3`: the MIC entry was “inactive”. `CCCCCCCCc1c2[n+](cc3c(OC)c(OC)ccc13)CCc1cc3c(cc1-2)OCO3.[Cl-]`: the minimum inhibitory concentration (MIC) was 2 µg/mL. For `CCCCCCCCc1c2[n+](cc3c(OC)c(OC)ccc13)CCc1cc(OCCC)c(O)cc1-2.[Cl-]` the value was 4 µg/mL.

In the case of `CCCCCCCCc1c2[n+](cc3c(O)c(OC)ccc13)CCc1cc3c(cc1-2)OCO3.[Cl-]`, inhibition of growth (MIC) required 4 µg/mL.

For the molecule `CCCCCCCCc1c2[n+](cc3c(OCC)c(OC)ccc13)CCc1cc(OCC)c(OCC)cc1-2.[Cl-]`, the minimum inhibitory concentration (MIC) turned out to be 0.125 µg/mL. For `CCCCCCCCc1c2[n+](cc3c(OC)c(OC)ccc13)CCc1cc(OC)c(O)cc1-2.[Cl-]` the value was 2 µg/mL; for `CCCCCCCCc1c2[n+](cc3c(OC)c(OC)ccc13)CCc1cc(OCCCC)c(OCCCC)cc1-2.[Cl-]`, 2 µg/mL; for `CCCCCCCCc1c2[n+](cc3c(OCCCC)c(OC)ccc13)CCc1cc3c(cc1-2)OCO3.[Cl-]`, 8 µg/mL. The molecule `CCCCCCCCc1c2[n+](cc3c(OC)c(OC)ccc13)CCc1cc(O)c(O)cc1-2.[Cl-]` showed an MIC of 16 µg/mL. For `CO[C@H]1/C=C/O[C@@]2(C)Oc3c(C)c(O)c4c(O)c(c(/C=N/N5CCN(C)CC5)c(O)c4c3C2=O)NC(=O)/C(C)=C\C=C\[C@H](C)[C@H](O)[C@@H](C)[C@@H](O)[C@@H](C)[C@H](OC(C)=O)[C@@H]1C` [RIFAMPIN] the value was 0.0625 µg/mL (≈ 0.0759 µM). For `CCCCCCCCc1c2[n+](cc3c(OC(=O)c4ccc(C)cc4)c(OC)ccc13)CCc1cc3c(cc1-2)OCO3.[Cl-]` the value was 4 µg/mL. For `CCCCCCCCc1c2[n+](cc3c(OC)c(OC)ccc13)CCc1cc(OCC)c(OCC)cc1-2.[Cl-]` the value was 0.5 µg/mL. As to `CCCCCCCCc1c2[n+](cc3c(OS(=O)(=O)c4ccc(C#N)cc4)c(OC)ccc13)CCc1cc3c(cc1-2)OCO3.[Cl-]`, the lowest concentration to inhibit growth (MIC) was 8 µg/mL. On to `CCCCCCCCc1c2[n+](cc3c(OC)c(OC)ccc13)CCc1cc(OCc3ccccc3)c(O)cc1-2.[Cl-]`, for which the MIC is 2 µg/mL.

With `CCCCc1c2[n+](cc3c(OC)c(OC)ccc13)CCc1cc3c(cc1-2)OCO3`, the MIC result was “inactive”. For `CCCCCCCCc1c2[n+](cc3c(OC(=O)c4ccc(OC)cc4)c(OC)ccc13)CCc1cc3c(cc1-2)OCO3.[Cl-]`, the MIC was 4 µg/mL. For `COc1ccc2c(C)c3[n+](cc2c1OC)CCc1cc2c(cc1-3)OCO2`, the MIC entry was “inactive”. For `CCCCCCCCc1c2[n+](cc3c(OCc4ccccc4)c(OC)ccc13)CCc1cc(OCc3ccccc3)c(O)cc1-2.[Cl-]`, the MIC came to 0.5 µg/mL. For `CCCCCCCCc1c2[n+](cc3c(OC)c(OC)ccc13)CCc1cc(OC)c(OC)cc1-2.[Cl-]` the value was 2 µg/mL; for `CCCCCCc1c2[n+](cc3c(OC)c(OC)ccc13)CCc1cc3c(cc1-2)OCO3`, “inactive”; for `CCCCCCCCc1c2[n+](cc3c(OCc4ccccc4)c(OC)ccc13)CCc1cc(OCc3ccccc3)c(OCc3ccccc3)cc1-2.[Cl-]`, 8 µg/mL.

In turn, `NNC(=O)c1ccncc1` [ISONIAZID] registered an MIC of 0.0625 µg/mL (≈ 0.456 µM). The result for `CCCCCCCCc1c2[n+](cc3c(OCC)c(OC)ccc13)CCc1cc3c(cc1-2)OCO3.[Cl-]` reads 4 µg/mL; that for `CCCCCCCCc1c2[n+](cc3c(OC)c(OC)ccc13)CCc1cc(OCc3ccccc3)c(OCc3ccccc3)cc1-2.[Cl-]`, 8 µg/mL. The result for `CCCCCCCCc1c2[n+](cc3c(OCC)c(OC)ccc13)CCc1cc(OCC)c(O)cc1-2.[Cl-]` reads 4 µg/mL; that for `CCCCCCCCc1c2[n+](cc3c(OCCCC)c(OC)ccc13)CCc1cc(OCCCC)c(O)cc1-2.[Cl-]`, 8 µg/mL; that for `CCCCCCCCc1c2[n+](cc3c(O)c(OC)ccc13)CCc1cc(O)c(O)cc1-2.[Cl-]`, 32 µg/mL.

`CCCCCCCCc1c2[n+](cc3c(OC)c(OC)ccc13)CCc1cc(OCC)c(O)cc1-2.[Cl-]` gave an MIC of 2 µg/mL. For `CCCCCCCCc1c2[n+](cc3c(OC)c(OC)ccc13)CCc1cc(OCCC)c(OCCC)cc1-2.[Cl-]` the value was 2 µg/mL; for `COc1ccc2cc3[n+](cc2c1OC)CCc1cc2c(cc1-3)OCO2`, “inactive”; for `CCCCCc1c2[n+](cc3c(OC)c(OC)ccc13)CCc1cc3c(cc1-2)OCO3`, “inactive”.

The molecule `CCCCCCCCc1c2[n+](cc3c(OCCC)c(OC)ccc13)CCc1cc3c(cc1-2)OCO3.[Cl-]` returned an MIC of 2 µg/mL. For `CCCCCCCc1c2[n+](cc3c(OC)c(OC)ccc13)CCc1cc3c(cc1-2)OCO3` the value was “inactive”.

Source of the values: ChEMBL document CHEMBL2021893, “Synthesis, structure-activity relationship and in vitro anti-mycobacterial evaluation of 13-n-octylberberine derivatives” (2012).
